In ChEMBL document CHEMBL1122860, “Stereoselectivity of muscarinic receptors in vivo and in vitro for oxotremorine analogues. N-[4-(tertiary amino)-2-butynyl]-5-methyl-2-pyrrolidones” (J Med Chem, 1985):
Activity calls are given as the source filed them. The rule behind the calls is not given here.

What was measured:
Mus musculus [1] = species on record: Mus musculus; experiment: Tested for tremorolytic activity in mice, expressed as dose required to double the dose of oxotremorine inducing a predetermined (grade 2) tremor intensity.; format: functional
Procedure, shortened: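 Antagonist given i.p. to groups of six or more mice at four linearly spaced doses including zero, 15 min before i.v. oxotremorine (log dose series, 0.1 log spacing). Median oxotremorine dose evoking grade 2 tremor estimated by Dixon up-and-down method, tremor scored visually over first 5 min. The antagonist dose doubling that median dose was found by linear regression.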

Mus musculus [2] = species on record: Mus musculus; experiment: Tested for mydriatic activity in mice, expressed as the dose required to cause half-maximal pupillary dilation.; format: functional
[3] = Tested for its effect on contraction of frog rectus abdominis muscle, expressed as equipotent molar ratio relative to carbamylcholine.; format: functional
Procedure, shortened: (§1)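 Rana pipiens rectus abdominis held at 20 °C in aerated Clark-Ringer solution, pH 7.4. Each drug concentration applied for 5 min. Equipotent molar ratio relative to carbachol determined in three-point assays.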

[4] = molecular target: T1, Muscarinic acetylcholine receptor (Homo sapiens) (UniProt P20309+P08173+P11229+P08172+P08912); experiment: Tested for agonist activity at muscarinic receptor in guinea pig ileum, expressed as equipotent molar ratio relative to carbamylcholine.; format: functional, tissue-based; conditions: Cavia porcellus
[5] = molecular target: T1, Muscarinic acetylcholine receptor (Homo sapiens); experiment: Tested for agonist activity at Muscarinic acetylcholine receptor in guinea pig ileum; format: functional, tissue-based; conditions: Cavia porcellus, target entry is the homologue from another species
[6] = Acute toxicity in mice; format: organism-based; conditions: mouse, in vivo
Procedure, shortened: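 Mice given compound intravenously; LD50 determined by the up and down method for small samples. Mortality counted at 15 min.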

frog = experiment: Tested for its effect on contraction of frog rectus abdominis muscle, expressed as equipotent molar ratio relative to carbamylcholine; Inactive; format: functional, tissue-based; procedure, shortened: as §1
[7] = molecular target: T1, Muscarinic acetylcholine receptor (Homo sapiens); conditions: Cavia porcellus; Ileum
Cavia porcellus [8] = species on record: Cavia porcellus; experiment: Percent occupancy for 50% response calculated from (100 x ED50)/(KA+ED50).; format: functional
Procedure, shortened: (§2)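 Isolated guinea pig ileum. Control agonist dose-response curves were run, then tissue treated with propylbenzilylcholine mustard 2×10⁻⁸ M for 15–20 min, cutting maximal response by 20–80%. Double-reciprocal plots of equieffective agonist concentrations before and after treatment gave K_A (Furchgott method). Relative efficacy was derived from K_A and ED50; occupancy for 50% response was taken as 100ED50/(K_A + ED50).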

[9] = molecular target: T1, Muscarinic acetylcholine receptor (Homo sapiens); conditions: Cavia porcellus; Ileum; remark: listed apart in the source
Cavia porcellus [10] = species on record: Cavia porcellus; experiment: Relative efficacy calculated from KA and ED50 values; format: functional; procedure, shortened: as §2

Compound | ED50 (Mus musculus [1]) | EPMR [3] | EPMR [4] | ED50 [5] | LD50 [6] | further results
C[C@H](C#CCN1CCCC1)N1CCCC1=O | 0.26 µmol/kg | – | – | – | – | –
CC1CCC(=O)N1CC#CCN1CCCC1 (racemic) | 0.4 µmol/kg | 116 | – | – | – | ED50 (Mus musculus [2]): 9 µmol/kg
C[C@@H](C#CCN1CCCC1)N1CCCC1=O | 20 µmol/kg | – | – | – | – | –
C[C@H]1CCC(=O)N1CC#CC[N+](C)(C)C.[I-] | – | 8.8 | 20 | 1.3 | 3.5 µmol/kg | –
C[C@H]1CCC(=O)N1CC#CCN1CCCC1 | 4.2 µmol/kg | 132 | – | – | 40 µmol/kg | ED50 (Mus musculus [2]): 66 µmol/kg
C[C@H]1CCC(=O)N1CC#CCN(C)C | 50 µmol/kg | – | 73.9 | 4.6 µM l-1 | 183 µmol/kg | EPMR (frog): inactive
O=C1CCCN1CC#CCN1CCCC1 [OXOTREMORINE] | – | 49 | 0.42 | – | 6.7 µmol/kg | ED50 [7]: 0.026 µM l-1; Occupancy (Cavia porcellus [8]): 3.5%; KA [9]: 0.68; Relative efficacy (Cavia porcellus [10]): 1
CN1[C@@H]2CC[C@H]1C[C@@H](OC(=O)C(CO)c1ccccc1)C2 (stereo partly drawn) [ATROPINE] | 0.86 µmol/kg | – | – | – | – | –
C[C@@H]1CCC(=O)N1CC#CC[N+](C)(C)C.[I-] | – | 10 | 1.2 | 0.076 | 8.9 µmol/kg | –
CN(C)CC#CCN1CCCC1=O | – | – | – | – | – | Occupancy (Cavia porcellus [8]): 0.55%; KA [9]: 22.9 µM l-1; Relative efficacy (Cavia porcellus [10]): 6.51
CC1CCC(=O)N1CC#CCN(C)C (racemic) | 5.5 µmol/kg | – | 8.8 | 0.55 µM l-1 | – | –
C[C@@H]1CCC(=O)N1CC#CCN(C)C | 2.4 µmol/kg | – | 4.6 | 0.29 µM l-1 | 426 µmol/kg | EPMR (frog): inactive; Occupancy (Cavia porcellus [8]): 11%; KA [5]: 2.34; Relative efficacy (Cavia porcellus [10]): 0.29
C[C@@H]1CCC(=O)N1CC#CCN1CCCC1 | 0.19 µmol/kg | 141 | – | – | 45 µmol/kg | ED50 (Mus musculus [2]): 4.8 µmol/kg
